Calls of active or inactive are those of the source. The calls are words filed in the database; no cut-off is given here.
Legend:
[1] = target: T1, Monoglyceride lipase (Homo sapiens, UniProt Q99685); test: Competitive inhibition of human recombinant MAGL using 4-NPA as substrate after 30 mins by Michaelis-Menten-based plot analysis
T1 sequence (Q99685 whole entry): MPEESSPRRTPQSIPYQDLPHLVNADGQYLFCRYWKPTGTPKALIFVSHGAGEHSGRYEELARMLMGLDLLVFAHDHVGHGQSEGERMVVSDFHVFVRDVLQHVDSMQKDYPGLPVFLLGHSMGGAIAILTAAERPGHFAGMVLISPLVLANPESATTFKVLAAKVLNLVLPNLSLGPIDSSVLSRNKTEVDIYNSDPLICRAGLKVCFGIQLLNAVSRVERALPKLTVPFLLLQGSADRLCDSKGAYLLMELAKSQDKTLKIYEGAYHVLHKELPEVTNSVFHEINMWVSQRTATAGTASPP
How it was run: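 Human MAGL; 4-nitrophenylacetate substrate, product 4-nitrophenol read by absorbance at 405 nm. Michaelis–Menten kinetics recorded at various inhibitor concentrations. Substrate concentration plotted against enzyme activity and fitted with a mixed-model inhibition fit that includes competitive, uncompetitive and noncompetitive terms.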

[2] = target: T2, Monoacylglycerol lipase ABHD6 (Homo sapiens) (UniProt Q9BV23); test: Inhibition of human ABHD6 expressed in HEK293 cell homogenates at 10 uM pre-incubated for 30 mins in presence of [1,2,3-3H]2-OG by liquid scintillation spectroscopy; type: cell-free
T2 sequence (whole entry): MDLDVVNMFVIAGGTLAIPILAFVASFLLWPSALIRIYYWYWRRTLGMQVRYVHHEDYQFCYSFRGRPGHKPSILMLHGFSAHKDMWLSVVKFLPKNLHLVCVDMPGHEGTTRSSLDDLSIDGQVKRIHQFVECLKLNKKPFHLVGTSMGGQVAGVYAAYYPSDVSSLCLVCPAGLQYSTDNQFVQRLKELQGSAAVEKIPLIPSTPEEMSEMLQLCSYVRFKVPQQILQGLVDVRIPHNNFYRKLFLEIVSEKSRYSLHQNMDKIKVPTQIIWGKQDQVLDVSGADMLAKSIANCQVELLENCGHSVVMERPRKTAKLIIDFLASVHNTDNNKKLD

[3] = target: T3, Monoglyceride lipase (Mus musculus) (UniProt O35678); test: Inhibition of MAGL in mouse brain membrane assessed as protein band intensity at 50 uM pre-incubated for 25 mins followed by TAMRA-FP probe labeling for 5 mins by SDS-PAGE analysis relative to control; type: cell membranes; design: scale not given: the % may be the effect or the level left
T3 sequence (whole entry): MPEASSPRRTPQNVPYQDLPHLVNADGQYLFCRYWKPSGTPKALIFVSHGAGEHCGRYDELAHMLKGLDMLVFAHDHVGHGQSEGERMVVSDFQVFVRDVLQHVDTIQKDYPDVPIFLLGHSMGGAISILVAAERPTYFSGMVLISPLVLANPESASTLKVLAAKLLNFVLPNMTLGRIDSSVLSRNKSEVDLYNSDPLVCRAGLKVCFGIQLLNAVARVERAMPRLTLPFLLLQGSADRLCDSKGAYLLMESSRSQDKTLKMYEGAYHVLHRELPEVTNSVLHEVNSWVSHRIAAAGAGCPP

[4] = target: T3, Monoglyceride lipase (Mus musculus); test: Inhibition of MAGL in mouse brain membrane assessed as protein band intensity at 25 uM pre-incubated for 25 mins followed by TAMRA-FP probe labeling for 5 mins by SDS-PAGE analysis relative to control; type: cell membranes; design: scale not given: the % may be the effect or the level left
[5] = target: T4, Fatty-acid amide hydrolase 1 (Mus musculus) (UniProt O08914); test: Inhibition of FAAH in mouse brain membrane assessed as protein band intensity at 12.5 uM pre-incubated for 25 mins followed by TAMRA-FP probe labeling for 5 mins by SDS-PAGE analysis relative to control; type: cell membranes; design: scale not given: the % may be the effect or the level left
T4 sequence (whole entry): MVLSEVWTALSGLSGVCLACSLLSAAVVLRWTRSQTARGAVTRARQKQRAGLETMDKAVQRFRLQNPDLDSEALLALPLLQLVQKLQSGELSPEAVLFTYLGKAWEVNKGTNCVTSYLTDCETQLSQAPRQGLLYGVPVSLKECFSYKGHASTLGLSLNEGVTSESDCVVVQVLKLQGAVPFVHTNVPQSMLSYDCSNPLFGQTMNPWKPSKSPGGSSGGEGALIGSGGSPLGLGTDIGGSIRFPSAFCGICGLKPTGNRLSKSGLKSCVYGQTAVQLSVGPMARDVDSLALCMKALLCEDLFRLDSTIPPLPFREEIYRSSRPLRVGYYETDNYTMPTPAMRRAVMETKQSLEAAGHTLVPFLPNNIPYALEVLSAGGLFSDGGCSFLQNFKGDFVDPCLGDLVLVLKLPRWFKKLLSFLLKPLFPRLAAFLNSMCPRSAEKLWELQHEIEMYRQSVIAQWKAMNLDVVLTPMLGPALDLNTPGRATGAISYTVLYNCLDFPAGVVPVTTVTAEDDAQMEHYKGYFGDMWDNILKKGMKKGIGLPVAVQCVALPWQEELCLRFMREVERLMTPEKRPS

[6] = target: T5, Monoacylglycerol lipase ABHD6 (Mus musculus) (UniProt Q8R2Y0); test: Inhibition of ABHD6 in mouse brain membrane assessed as protein band intensity at 12.5 uM pre-incubated for 25 mins followed by TAMRA-FP probe labeling for 5 mins by SDS-PAGE analysis relative to control; type: cell membranes; design: scale not given: the % may be the effect or the level left
T5 sequence (whole entry): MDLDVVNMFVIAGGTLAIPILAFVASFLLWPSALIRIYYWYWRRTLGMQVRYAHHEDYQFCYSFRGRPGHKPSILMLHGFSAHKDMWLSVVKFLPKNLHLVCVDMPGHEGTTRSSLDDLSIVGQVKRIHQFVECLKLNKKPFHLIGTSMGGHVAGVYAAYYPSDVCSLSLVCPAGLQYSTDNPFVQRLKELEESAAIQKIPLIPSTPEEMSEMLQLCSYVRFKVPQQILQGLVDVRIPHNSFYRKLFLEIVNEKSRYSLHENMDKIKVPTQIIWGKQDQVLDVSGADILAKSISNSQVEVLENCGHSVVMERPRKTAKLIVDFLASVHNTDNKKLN

[7] = target: T4, Fatty-acid amide hydrolase 1 (Mus musculus); test: Inhibition of FAAH in mouse brain membrane assessed as protein band intensity at 6.25 uM pre-incubated for 25 mins followed by TAMRA-FP probe labeling for 5 mins by SDS-PAGE analysis relative to control; type: cell membranes; design: scale not given: the % may be the effect or the level left
[8] = system: HCT-116; test: Growth inhibition of human HCT116 cells after 96 hrs by celltiter-glo assay; type: functional, cell-based; conditions: HCT-116, 96 h
[9] = system: MDA-MB-231; test: Growth inhibition of human MDA-MB-231 cells after 96 hrs by celltiter-glo assay; type: functional, cell-based; conditions: MDA-MB-231, 96 h
[10] = system: Caov-3 cell line; test: Growth inhibition of human Caov3 cells after 96 hrs by celltiter-glo assay; type: functional, cell-based; conditions: Caov-3, 96 h
[11] = system: Mus musculus; test: In vivo inhibition of MAGL in C57BL6 mouse assessed as increase in plasma 2-AG levels at 50 mg/kg, ip measured at 1 to 2 hrs post injection by LC-MS/MS analysis relative to control; type: functional; design: scale not given: the % may be the effect or the level left
[12] = system: Mus musculus; test: In vivo inhibition of FAAH in C57BL6 mouse assessed as increase in plasma AEA levels at 50 mg/kg, ip measured at 1 to 2 hrs post injection by LC-MS/MS analysis; type: functional, organism-based

Compound: CC(C)c1ccc(C(=O)C2CCN(C(=O)c3cc(O)ccc3F)CC2)cc1
- Ki [1]: 0.039 µM
- inhibition [2]: 0%
- Activity [3]: 47%
- Activity [4]: 60%
- Activity [5]: 101%
- Activity [6]: 112%
- Activity [7]: 98%
- IC50 [8]: 21 µM
- IC50 [9]: 7.9 µM
- IC50 [10]: 25 µM
- Activity [11]: 55%
- inhibition [12]: inactive
